Measured values as given in publication PMC10353488 (Journal of medicinal chemistry, 2020).

Legend:
[1] = tested on: C. trachomatis serovar L2; test: Inclusion forming units; assay type: cell-based, Chlamydia trachomatis; conditions: for impact on chlamydiae (infectious progeny, IFU): added 8 h after infection, 24 h; for inhibitory activity against chlamydiae (Figure 5a): ACP1b at 50 μg/mL, 40 at 50 μg/mL and 5.20 μg/mL
S. aureus JE2 = test: Broth microdilution antibacterial assay, S. aureus JE2; assay type: cell-based, Staphylococcus aureus; conditions: concentrations up to 256 μg/mL
E. coli K12 = test: Broth microdilution antibacterial assay, E. coli K12; assay type: cell-based, Escherichia coli; conditions: concentrations up to 256 μg/mL
[2] = tested on: human keratinocyte (HaCaT) cells; test: Cytotoxicity assay; assay type: cell-based; conditions: 50 μg/mL, 24 h
[3] = Metabolic stability in human liver microsomes; assay type: in vitro ADME; conditions: human liver microsomes with NADPH
Chlamydia = conditions: cited from earlier work
N. meningitidis = conditions: cited from earlier work
H. influenzae = conditions: cited from earlier work
[4] = cited from earlier work
C. trachomatis = conditions: cited from earlier work
E. coli ClpP = conditions: cited from earlier work
ClpP = test: In vitro casein degradation assay without AAA+ chaperone; assay type: biochemical; conditions: FITC-casein 20 μM, 32°C, 3 h
[5] = target: recombinant ClpP1 and ClpP2 from C. trachomatis L2 (Chlamydia trachomatis serovar D, UniProt O84712+P38002); test: In vitro casein degradation assay, chlamydial ClpP1/ClpP2; assay type: biochemical; conditions: 6 μM ClpP1 and ClpP2
In short: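 C-terminal His6-tagged C. trachomatis L2 ClpP1 and ClpP2 (6 μM each) were purified from clpAPX-null E. coli and used without AAA+ chaperone. Enzyme was preincubated with compound or DMSO for 30 min at 32 °C in HEPES pH 7.6/KCl/MgCl2/DTT/glycerol buffer, then 20 μM FITC-casein was added. Fluorescence (ex 490/em 525 nm) was read every 3 min for 3 h. Unlabeled casein digests were run on SDS-PAGE. ≥3 runs, ≥2 protein preparations.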

human ClpP = human ClpP (Homo sapiens, UniProt Q16740); test: In vitro casein degradation assay, human ClpP; assay type: biochemical; conditions: 1 μM ClpP
Sequence of human ClpP (Q16740 57-277): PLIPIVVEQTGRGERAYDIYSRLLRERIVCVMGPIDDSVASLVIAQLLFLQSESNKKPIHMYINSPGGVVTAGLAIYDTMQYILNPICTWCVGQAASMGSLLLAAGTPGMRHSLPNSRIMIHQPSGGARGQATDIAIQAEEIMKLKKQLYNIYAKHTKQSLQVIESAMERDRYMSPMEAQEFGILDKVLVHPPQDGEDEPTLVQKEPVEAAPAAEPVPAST
In short: (§1)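 Human or mouse ClpP ORF minus the mitochondrial localization signal was codon-optimised, C-terminally His6-tagged, and expressed and purified from clpAPX-null E. coli. 1 μM enzyme, without AAA+ chaperone, was preincubated 30 min at 32 °C with compound or DMSO in 25 mM HEPES pH 7.6 buffer before adding 20 μM FITC-casein. Fluorescence (ex 490/em 525 nm) was read every 3 min over 3 h. ≥3 runs, ≥2 protein preparations.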

mouse ClpP = mouse ClpP (Mus musculus, UniProt O88696); test: In vitro casein degradation assay, mouse ClpP; assay type: biochemical; conditions: 1 μM ClpP
Sequence of mouse ClpP (O88696 53-272): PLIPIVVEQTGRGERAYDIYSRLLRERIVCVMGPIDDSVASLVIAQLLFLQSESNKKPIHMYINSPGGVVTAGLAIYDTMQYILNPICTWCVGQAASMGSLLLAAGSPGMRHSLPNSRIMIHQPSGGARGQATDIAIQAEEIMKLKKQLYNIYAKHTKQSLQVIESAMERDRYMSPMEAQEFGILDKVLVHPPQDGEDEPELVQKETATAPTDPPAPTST
In short: as §1

[6] = tested on: epithelial cervix adenocarcinoma (HeLa 229) cells; test: Cytotoxicity assay; assay type: cell-based, human; conditions: 50 μg/mL, 24 h
D. melanogaster = test: Toxicity; assay type: in vivo, Drosophila melanogaster; conditions: 0.25, 0.5, and 1.0 mM
In short: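 Eggs from two different crosses collected for 8 hours in culture flasks on solid agar base (5% w/v) topped with live baker's yeast plus sugar.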

HEp-2 cells = test: Host cell morphology and viability under phase contrast microscopy; assay type: cell-based, human; conditions: 100 μg/mL
In short: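 HEp-2 cells grown in DMEM with 2% L-glutamine and 10% FBS at 37 °C, infected with C. trachomatis L2 at MOI 1. Test compound added in triplicate at 8 hpi. After 16 h (24 h total incubation), host cell morphology and viability inspected by phase contrast microscopy against untreated control cells.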

[7] = target: recombinant ClpP from E. coli (Escherichia coli, UniProt P0A6G7); test: In vitro casein degradation assay, E. coli ClpP; assay type: biochemical; conditions: 1 or 0.1 (40 only) μM ClpP
Sequence of recombinant ClpP from E. coli (P0A6G7 15-207): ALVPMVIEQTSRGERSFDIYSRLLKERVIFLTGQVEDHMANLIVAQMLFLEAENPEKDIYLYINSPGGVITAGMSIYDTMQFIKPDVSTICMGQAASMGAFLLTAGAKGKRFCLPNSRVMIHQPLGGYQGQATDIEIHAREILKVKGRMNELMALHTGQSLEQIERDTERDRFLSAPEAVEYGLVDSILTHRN

1-(4-(3,4-dichlorophenyl)piperazin-1-yl)-2-((5-(trifluoromethyl)pyridin-2-yl)sulfonyl) propan-1-one [Compound 37]
impact on chlamydiae (infectious progeny, IFU) ([1]; 50 μg/mL): remarkable impact
bacterial death (S. aureus JE2): bacterial death was not observed
bacterial death (E. coli K12): bacterial death was not observed
toxicity towards HaCaT cells [2]: more tolerated
CL(int) Mean [3]: 111.96 uL/(min*mg protein)
CL(int,H) Mean [3]: 873.80 mL/(min*kg bodywgt.)
T1/2 Mean [3]: 6.25 min

2-bromoethylamine [Compound 21]
bacterial death (S. aureus JE2): bacterial death was not observed
bacterial death (E. coli K12): bacterial death was not observed

CC[C@H]1OC(=O)[C@H](C)[C@@H](O[C@H]2C[C@@](C)(OC)[C@@H](O)[C@H](C)O2)[C@H](C)[C@@H](O[C@@H]2O[C@H](C)C[C@H](N(C)C)[C@H]2O)[C@](C)(O)C[C@@H](C)CN(C)[C@H](C)[C@@H](O)[C@]1(C)O [Azithromycin]
minimal chlamydicidal concentrations (MCCs) (Chlamydia): 4 µg/mL

CC(C)(C(=O)NCCSc1ccccc1Cl)S(=O)(=O)c1ccc(C(F)(F)F)cn1 [Compound 1]
antibacterial activity against N. meningitidis (N. meningitidis): 64 µg/mL
antibacterial activity against H. influenzae (H. influenzae): 32 µg/mL
fold less potent than ADEP1 [4]: 10-20 fold
formation of infectious EBs (C. trachomatis): drastic decrease

CC(C)(C(=O)NCCCc1ccccc1)S(=O)(=O)c1ccc(C(F)(F)F)cn1 [Compound 2]
inhibitory activity against chlamydiae (Figure 5a) [1]: good inhibitory activity
antibacterial activity against N. meningitidis (N. meningitidis): 16 µg/mL
antibacterial activity against H. influenzae (H. influenzae): 8 µg/mL
fold less potent than ADEP1 [4]: 10-20 fold
activation of E. coli ClpP in an enzymatic assay (E. coli ClpP): activate
formation of infectious EBs (C. trachomatis): drastic decrease

CC(C)(C(=O)NCCCc1ccccc1)S(=O)(=O)c1ccccc1 [Compound 9, 2-Methyl-N-(3-Phenylpropyl)-2-(phenylsulfonyl)propanamide]
ClpP-dependent casein degradation in the absence of a chaperone (ClpP): little or no degradation
activation of chlamydial ClpP1, ClpP2 or the ClpP1/2 dimer [5]: some residual decomposition

CC(C)(C(=O)NCCCc1ccccc1)S(=O)(=O)c1ccc(C(F)(F)F)cc1 [Compound 11, 2-Methyl-N-(3-Phenylpropyl)-2-((4-(trifluoromethyl)phenyl)sulfonyl)propanamide]
impact on chlamydiae (infectious progeny, IFU) ([1]; 50 μg/mL): remarkable impact
ClpP-dependent casein degradation in the absence of a chaperone (ClpP): enabled some species of ClpP to degrade casein
activation of chlamydial ClpP1, ClpP2 or the ClpP1/2 dimer [5]: some residual decomposition
activation of human ClpP (human ClpP): activated
activation of mouse ClpP (mouse ClpP): activated
bacterial death (S. aureus JE2): bacterial death was not observed
bacterial death (E. coli K12): bacterial death was not observed
toxicity towards HeLa 229 cells [6]: presented toxicity
toxicity towards HaCaT cells [2]: presented toxicity
toxicity against D. melanogaster (survival rate) (D. melanogaster): did not show toxicity
CL(int,H) Mean [3]: 890.58 mL/(min*kg bodywgt.)

CC(C)(C(=O)NCCSc1ccccc1Cl)S(=O)(=O)c1ccccc1 [Compound 16, N-(2-((2-chlorophenyl)thio)ethyl)-2-methyl-2-(phenylsulfonyl)propanamide]
ClpP-dependent casein degradation in the absence of a chaperone (ClpP): little or no degradation

CC(C)(C(=O)NCCSc1ccc(Cl)cc1)S(=O)(=O)c1ccccc1 [Compound 17, N-(2-((4-Chlorophenyl)thio)ethyl)-2-methyl-2-(phenylsulfonyl)propanamide]
ClpP-dependent casein degradation in the absence of a chaperone (ClpP): little or no degradation

CC(C)(C(=O)NCCSc1ccc(Cl)cc1)S(=O)(=O)c1ccc(C(F)(F)F)cn1 [Compound 20]
toxicity against D. melanogaster (survival rate) (D. melanogaster): did not show toxicity

CC(C)(C(=O)NCCOc1ccccc1)S(=O)(=O)c1ccc(C(F)(F)F)cc1 [Compound 24, 2-Methyl-N-(2-Phenoxyethyl)-2-))4-(trifluoromethyl)phenyl(sulfonyl(propenamide]
impact on chlamydiae (infectious progeny, IFU) ([1]; 50 μg/mL): remarkable impact
toxicity towards HaCaT cells [2]: more tolerated
toxicity against D. melanogaster (survival rate) (D. melanogaster): did not show toxicity
CL(int,H) Mean [3]: 1840.91 mL/(min*kg bodywgt.)

CC(C)(C(=O)NCCOc1ccccc1)S(=O)(=O)c1ccc(C(F)(F)F)cn1 [Compound 25, 2-Methyl-N-(2-Phenoxyethyl)-2-))5-(trifluoromethyl)pyridin-2-yl(sulfonyl(propenamide]
impact on chlamydiae (infectious progeny, IFU) ([1]; 50 μg/mL): remarkable impact
bacterial death (S. aureus JE2): bacterial death was not observed
bacterial death (E. coli K12): bacterial death was not observed
CL(int,H) Mean [3]: 1461.60 mL/(min*kg bodywgt.)

CC(C)(C(=O)NCCOc1ccccc1Cl)S(=O)(=O)c1ccccc1 [Compound 26, N-(2-(2-Chlorophenoxy)ethyl)-2-methyl-2-(Phenylsulfonyl)propanamide]
toxicity against D. melanogaster (survival rate) (D. melanogaster): did not show toxicity

CC(C)(C(=O)NCCOc1ccccc1Cl)S(=O)(=O)c1ccc(C(F)(F)F)cn1 [Compound 28, N-(2-(2-Chlorophenoxy)ethyl)-2-methyl-2-((5-(trifluoromethyl)pyridin-2-yl)sulfonyl) propanamide]
bacterial death (S. aureus JE2): bacterial death was not observed
bacterial death (E. coli K12): bacterial death was not observed

Cc1ccccc1N1CCN(C(=O)C(C)(C)S(=O)(=O)c2ccc(C(F)(F)F)cn2)CC1 [Compound 35, 2-methyl-1-(4-(o-tolyl)piperazin-1-yl)-2-((5-(trifluoromethyl)pyridin-2-yl)sulfonyl)propan-1-one]
impact on chlamydiae (infectious progeny, IFU) ([1]; 50 μg/mL): remarkable impact
bacterial death (S. aureus JE2): bacterial death was not observed
bacterial death (E. coli K12): bacterial death was not observed

CC(C)(C(=O)N1CCN(Cc2ccc(Cl)cc2)CC1)S(=O)(=O)c1ccc(C(F)(F)F)cn1 [Compound 40, 2-methyl-1-(4-(4-Chlorobenzyl)piperazin-1-yl)-2-((5-(trifluoromethyl)pyridin-2-yl)sulfonyl) propan-1-one]
inclusion yields lower than the untreated cells ([1]; 12.5 μg/mL): around 60%
impact on chlamydiae (infectious progeny, IFU) ([1]; 50 μg/mL): remarkable impact
mechanism of action (bacteriostatic or bactericidal) ([1]; 50 μg/mL, washout experiment): bacteriostatic
activity compared with penicillin ([1]; 40 at 50 μg/mL, penicillin at 5 U/mL ~ 3 μg/mL): on par with penicillin
activity compared with spectinomycin ([1]; 40 at 50 μg/mL, spectinomycin at 128 μg/mL): superior activity than spectinomycin
inhibitory activity against chlamydiae (Figure 5a) [1]: good inhibitory activity
cell toxicity to host cells (HEp-2 cells): did not observe cell toxicity
ClpP-dependent casein degradation in the absence of a chaperone (ClpP): enabled some species of ClpP to degrade casein
activation of E. coli ClpP [7]: strong activator
activation of human ClpP (human ClpP): did not activate
activation of mouse ClpP (mouse ClpP): did not activate
bacterial death (S. aureus JE2): bacterial death was not observed
bacterial death (E. coli K12): bacterial death was not observed
toxicity towards HeLa 229 cells [6]: not toxic
toxicity against D. melanogaster (survival rate) (D. melanogaster): did not show toxicity

CC(C)(C(=O)N1CCN(Cc2cccc(Cl)c2)CC1)S(=O)(=O)c1ccc(C(F)(F)F)cn1 [Compound 41, 2-methyl-1-(4-(3-chlorobenzyl)piperazin-1-yl)-2-((5-(trifluoromethyl)pyridin-2-yl)sulfonyl) propan-1-one]
impact on chlamydiae (infectious progeny, IFU) ([1]; 50 μg/mL): remarkable impact
toxicity against D. melanogaster (survival rate) (D. melanogaster): did not show toxicity

Cc1ccc(CN2CCN(C(=O)C(C)(C)S(=O)(=O)c3ccc(C(F)(F)F)cn3)CC2)cc1 [Compound 42, 2-methyl-1-(4-(4-methylbenzyl)piperazin-1-yl)-2-((5-(trifluoromethyl)pyridin-2-yl)sulfonyl) propan-1-one]
bacterial death (S. aureus JE2): bacterial death was not observed
bacterial death (E. coli K12): bacterial death was not observed
toxicity towards HaCaT cells [2]: more tolerated

C[C@H]1c2cccc(O)c2C(=O)C2=C(O)[C@]3(O)C(=O)C(C(N)=O)=C(O)[C@@H](N(C)C)[C@@H]3[C@@H](O)[C@@H]21.O [Doxycycline]
minimal chlamydicidal concentrations (MCCs) (Chlamydia): 1 µg/mL
